4 compounds from ChEMBL document CHEMBL5046221, “Identification of Pyrimidine-Based Lead Compounds for Understudied Kinases Implicated in Driving Neurodegeneration” (J Med Chem, 2022) can be followed below.

Experiment [1] addresses T1, MAP/microtubule affinity-regulating kinase 4 (Homo sapiens, UniProt Q96L34).
T1 sequence (Q96L34 whole entry): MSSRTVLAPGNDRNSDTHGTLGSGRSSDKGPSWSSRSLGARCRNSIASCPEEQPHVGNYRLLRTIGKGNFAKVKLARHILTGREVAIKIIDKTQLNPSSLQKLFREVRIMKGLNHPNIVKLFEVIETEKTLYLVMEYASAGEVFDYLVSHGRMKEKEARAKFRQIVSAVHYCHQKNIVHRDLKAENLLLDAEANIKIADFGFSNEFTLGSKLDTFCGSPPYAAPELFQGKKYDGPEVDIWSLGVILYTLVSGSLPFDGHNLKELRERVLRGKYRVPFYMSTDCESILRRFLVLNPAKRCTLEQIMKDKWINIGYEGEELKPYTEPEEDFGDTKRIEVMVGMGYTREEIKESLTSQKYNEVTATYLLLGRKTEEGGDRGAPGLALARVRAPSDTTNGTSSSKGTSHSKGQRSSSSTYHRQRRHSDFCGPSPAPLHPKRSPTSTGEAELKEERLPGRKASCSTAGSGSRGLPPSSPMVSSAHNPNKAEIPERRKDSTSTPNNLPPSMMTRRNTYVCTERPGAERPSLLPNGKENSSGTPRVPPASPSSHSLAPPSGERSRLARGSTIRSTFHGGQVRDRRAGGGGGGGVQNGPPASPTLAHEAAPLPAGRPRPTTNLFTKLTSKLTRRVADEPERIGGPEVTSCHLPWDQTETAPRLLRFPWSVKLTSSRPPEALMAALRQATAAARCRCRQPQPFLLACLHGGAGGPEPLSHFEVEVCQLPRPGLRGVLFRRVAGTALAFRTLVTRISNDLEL
Kind of experiment: Displacement of tracer K5 from NLuc fused MARK4 (unknown origin) expressed in HEK293 cells by NanoBRET assay. The format is cell-based. Background: BRET reads energy transfer from a luciferase to a nearby fluorophore.

A short description of experiment [2]: Inhibition of human TTBK1 (1 to 479 residues) using Casein as substrate measured after 40 mins in presence of [gamma33P]ATP by scintillation counting method. The gist of the method:
(§1)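 Eurofins radiometric kinase assay run at ATP equal to Km for each kinase. 9-point dose–response in duplicate gives the IC50.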

Experiment [3] addresses MAP kinase-interacting serine/threonine-protein kinase 2 (Homo sapiens, UniProt Q9HBH9). Description: Inhibition of full length recombinant human MKNK2 using myelin basic protein as substrate incubated for 40 mins in presence of [gamma-33P-ATP] by radiometric scintillation assay. The gist of the method: as §1
Experiment [4] addresses Tyrosine-protein kinase JAK2 (Homo sapiens) (UniProt O60674). Kind of experiment: Inhibition of recombinant human JAK2 (808 to end residues) using KTFCGTPEYLAPEVRREPRILSEEEQEMFRDFDYIADWC as substrate at 1 uM incubated for 40 mins in presence of [gamma-33P-ATP] by radiometric scintillation assay relative to control. The gist of the method: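 Eurofins radiometric kinase assay with ATP at Km for each kinase. Compound was tested at a single 1 μM concentration in duplicate, and the result is reported as percent of control.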

The target in experiment [5] is T2, BMP-2-inducible protein kinase (Homo sapiens, UniProt Q9NSY1). Kind of experiment: Inhibition of 1recombinant human BMP2K using myelin basic protein as substrate incubated for 120 mins in presence of [gamma-33P-ATP] by radiometric scintillation assay.
The target in experiment [6] is T3, Inhibitor of nuclear factor kappa-B kinase subunit epsilon (Homo sapiens, UniProt Q14164).
T3 sequence (Q14164 whole entry): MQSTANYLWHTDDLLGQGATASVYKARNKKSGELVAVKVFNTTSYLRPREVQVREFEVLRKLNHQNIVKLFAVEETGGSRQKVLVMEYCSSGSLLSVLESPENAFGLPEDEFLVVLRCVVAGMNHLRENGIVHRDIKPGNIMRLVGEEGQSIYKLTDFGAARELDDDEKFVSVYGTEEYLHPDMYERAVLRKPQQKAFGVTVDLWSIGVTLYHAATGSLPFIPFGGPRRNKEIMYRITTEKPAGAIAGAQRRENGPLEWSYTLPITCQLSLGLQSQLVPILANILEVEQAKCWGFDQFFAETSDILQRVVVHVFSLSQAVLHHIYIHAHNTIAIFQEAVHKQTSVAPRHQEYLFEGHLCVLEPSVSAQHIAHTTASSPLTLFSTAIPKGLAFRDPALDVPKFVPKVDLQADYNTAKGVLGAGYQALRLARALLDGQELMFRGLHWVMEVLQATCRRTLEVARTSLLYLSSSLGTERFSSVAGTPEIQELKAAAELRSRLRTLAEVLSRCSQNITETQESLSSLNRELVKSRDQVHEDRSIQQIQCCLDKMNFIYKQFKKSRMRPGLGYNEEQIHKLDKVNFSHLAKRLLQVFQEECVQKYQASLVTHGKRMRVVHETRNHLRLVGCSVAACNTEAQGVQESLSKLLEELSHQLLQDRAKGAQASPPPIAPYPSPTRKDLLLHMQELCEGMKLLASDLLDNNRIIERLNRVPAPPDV
Kind of experiment: Inhibition of full length recombinant human IKKepsilon using casein as substrate incubated for 40 mins in presence of [gamma-33P-ATP] by radiometric scintillation assay. The gist of the method: as §1

Experiment [7] deals with Casein kinase II subunit alpha (Homo sapiens, UniProt P68400). Description: Inhibition of full length recombinant human CSNK2A1 using RRRDDDSDDD as substrate incubated for 40 mins in presence of [gamma-33P-ATP] by radiometric scintillation assay. An outline of the steps: (§2)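 Eurofins radiometric enzymatic assay with ATP at Km for each kinase. IC50 was derived from a 9-point dose–response curve run in duplicate.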

In experiment [8] the target is Serine/threonine-protein kinase PRP4 homolog (Homo sapiens, UniProt Q13523). Description: Inhibition of recombinant human PRP4 (663 to end residues) using casein as substrate incubated for 120 mins in presence of [gamma-33P-ATP] by radiometric scintillation assay. An outline of the steps:
as §2

For experiment [9], the target named is Serine/threonine-protein kinase SIK2 (Homo sapiens, UniProt Q9H0K1). Description: Inhibition of recombinant human SIK2 (1 to 276 residues) using KKKVSRSGLYRSPSMPENLNRPR as substrate measured after 40 mins in presence of [gamma33P]ATP by radiometric scintillation counting method. The gist of the method:
as §1

For another experiment, the target named is Activin receptor type-1 (Homo sapiens, UniProt Q04771). Kind of experiment: Inhibition of human ALK2 (147 to end residues) using casein as substrate incubated for 40 mins in presence of [gamma-33ATP] by scintillation counting based radiometry assay. An outline of the steps: as §2
Experiment [10] deals with T2, BMP-2-inducible protein kinase. Kind of experiment: Residual activity of human BMP2K at 1 uM using peptide as substrate incubated for 120 mins in presence of [gamma-33P-ATP] by radiometric scintillation assay relative to control.

A value given as a limit tells only on which side of the number the result lay.

Tyrosine-protein kinase JAK2 (Homo sapiens), sequence (O60674 whole entry): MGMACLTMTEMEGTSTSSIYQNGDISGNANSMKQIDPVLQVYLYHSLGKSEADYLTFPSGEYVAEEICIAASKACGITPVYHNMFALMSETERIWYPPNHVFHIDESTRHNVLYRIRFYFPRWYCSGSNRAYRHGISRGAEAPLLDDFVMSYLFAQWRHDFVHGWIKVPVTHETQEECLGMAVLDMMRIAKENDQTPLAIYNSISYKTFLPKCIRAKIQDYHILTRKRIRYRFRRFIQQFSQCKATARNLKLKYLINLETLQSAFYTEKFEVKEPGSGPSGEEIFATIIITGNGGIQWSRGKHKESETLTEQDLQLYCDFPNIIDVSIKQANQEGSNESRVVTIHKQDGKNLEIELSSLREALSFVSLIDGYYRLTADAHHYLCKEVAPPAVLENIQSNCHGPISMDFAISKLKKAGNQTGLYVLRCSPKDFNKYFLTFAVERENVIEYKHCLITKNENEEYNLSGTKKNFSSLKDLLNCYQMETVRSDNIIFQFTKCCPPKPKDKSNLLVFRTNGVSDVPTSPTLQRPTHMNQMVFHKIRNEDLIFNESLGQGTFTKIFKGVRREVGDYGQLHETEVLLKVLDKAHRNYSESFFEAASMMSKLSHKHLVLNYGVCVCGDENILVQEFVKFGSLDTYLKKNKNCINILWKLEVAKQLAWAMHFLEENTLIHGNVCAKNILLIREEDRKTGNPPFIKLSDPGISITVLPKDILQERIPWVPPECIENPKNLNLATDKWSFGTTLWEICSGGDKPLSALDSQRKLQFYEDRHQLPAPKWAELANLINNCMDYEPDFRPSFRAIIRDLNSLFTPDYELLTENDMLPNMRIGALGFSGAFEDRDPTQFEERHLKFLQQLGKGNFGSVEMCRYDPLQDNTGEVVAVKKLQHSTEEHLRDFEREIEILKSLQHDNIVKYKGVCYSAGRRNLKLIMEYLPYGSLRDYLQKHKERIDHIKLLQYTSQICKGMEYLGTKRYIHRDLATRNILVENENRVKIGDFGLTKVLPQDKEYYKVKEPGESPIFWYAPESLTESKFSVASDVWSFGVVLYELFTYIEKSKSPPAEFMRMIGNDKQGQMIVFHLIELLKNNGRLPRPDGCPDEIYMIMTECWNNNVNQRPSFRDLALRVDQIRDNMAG
T2 sequence (Q9NSY1 whole entry, looked up): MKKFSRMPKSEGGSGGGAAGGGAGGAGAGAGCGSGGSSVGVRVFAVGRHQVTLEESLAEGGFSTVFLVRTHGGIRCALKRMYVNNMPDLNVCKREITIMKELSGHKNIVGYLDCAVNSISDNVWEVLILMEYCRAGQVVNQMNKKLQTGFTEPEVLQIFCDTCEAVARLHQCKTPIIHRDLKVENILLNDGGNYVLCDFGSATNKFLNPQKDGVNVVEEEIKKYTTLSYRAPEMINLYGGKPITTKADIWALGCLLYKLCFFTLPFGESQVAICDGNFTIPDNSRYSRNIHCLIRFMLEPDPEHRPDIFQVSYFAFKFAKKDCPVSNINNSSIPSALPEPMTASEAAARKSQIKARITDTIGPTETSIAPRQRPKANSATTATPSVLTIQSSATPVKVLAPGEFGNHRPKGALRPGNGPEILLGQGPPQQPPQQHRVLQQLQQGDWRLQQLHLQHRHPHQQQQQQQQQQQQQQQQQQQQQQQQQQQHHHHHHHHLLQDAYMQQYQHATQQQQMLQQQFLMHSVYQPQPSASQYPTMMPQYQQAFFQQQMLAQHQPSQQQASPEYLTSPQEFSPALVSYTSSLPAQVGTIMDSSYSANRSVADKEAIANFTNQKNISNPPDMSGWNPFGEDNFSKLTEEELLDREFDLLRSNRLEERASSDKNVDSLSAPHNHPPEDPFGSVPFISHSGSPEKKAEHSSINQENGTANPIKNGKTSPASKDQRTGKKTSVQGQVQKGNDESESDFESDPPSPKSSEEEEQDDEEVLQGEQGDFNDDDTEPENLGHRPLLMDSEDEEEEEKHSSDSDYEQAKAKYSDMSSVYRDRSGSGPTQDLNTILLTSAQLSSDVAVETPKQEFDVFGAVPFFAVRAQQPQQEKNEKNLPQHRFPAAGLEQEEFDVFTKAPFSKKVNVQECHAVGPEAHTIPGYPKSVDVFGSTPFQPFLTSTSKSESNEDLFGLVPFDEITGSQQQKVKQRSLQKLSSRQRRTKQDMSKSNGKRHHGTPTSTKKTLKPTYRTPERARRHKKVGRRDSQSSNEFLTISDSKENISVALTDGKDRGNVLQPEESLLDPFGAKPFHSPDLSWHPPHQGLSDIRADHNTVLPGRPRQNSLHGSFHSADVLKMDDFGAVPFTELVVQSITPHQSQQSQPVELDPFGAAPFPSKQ
Serine/threonine-protein kinase PRP4 homolog, sequence (Q13523 whole entry): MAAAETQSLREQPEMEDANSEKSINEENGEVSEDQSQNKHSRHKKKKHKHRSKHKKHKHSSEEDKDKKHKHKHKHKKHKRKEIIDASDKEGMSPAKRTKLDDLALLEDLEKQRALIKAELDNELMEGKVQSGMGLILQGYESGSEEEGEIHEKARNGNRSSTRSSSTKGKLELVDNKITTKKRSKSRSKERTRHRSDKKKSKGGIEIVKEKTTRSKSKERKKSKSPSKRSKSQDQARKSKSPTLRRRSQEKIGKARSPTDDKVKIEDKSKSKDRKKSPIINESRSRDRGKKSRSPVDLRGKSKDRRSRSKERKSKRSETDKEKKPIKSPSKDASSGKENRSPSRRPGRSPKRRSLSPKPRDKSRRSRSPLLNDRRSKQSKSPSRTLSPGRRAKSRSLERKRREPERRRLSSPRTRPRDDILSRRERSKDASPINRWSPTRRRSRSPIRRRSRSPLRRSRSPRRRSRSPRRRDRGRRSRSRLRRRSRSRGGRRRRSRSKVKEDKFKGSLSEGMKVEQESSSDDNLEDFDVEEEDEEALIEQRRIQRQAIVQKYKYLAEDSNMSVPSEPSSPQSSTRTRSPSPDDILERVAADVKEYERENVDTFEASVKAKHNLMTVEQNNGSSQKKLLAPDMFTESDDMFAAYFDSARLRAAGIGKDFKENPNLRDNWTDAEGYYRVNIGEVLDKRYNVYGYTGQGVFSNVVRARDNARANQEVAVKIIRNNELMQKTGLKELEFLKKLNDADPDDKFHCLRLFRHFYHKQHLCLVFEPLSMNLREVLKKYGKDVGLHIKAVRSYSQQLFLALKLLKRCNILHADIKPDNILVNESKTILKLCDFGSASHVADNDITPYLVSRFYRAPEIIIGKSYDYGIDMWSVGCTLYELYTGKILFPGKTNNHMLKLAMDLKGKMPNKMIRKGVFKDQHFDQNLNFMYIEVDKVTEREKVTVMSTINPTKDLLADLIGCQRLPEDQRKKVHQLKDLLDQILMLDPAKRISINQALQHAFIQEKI
Casein kinase II subunit alpha, sequence (P68400 whole entry): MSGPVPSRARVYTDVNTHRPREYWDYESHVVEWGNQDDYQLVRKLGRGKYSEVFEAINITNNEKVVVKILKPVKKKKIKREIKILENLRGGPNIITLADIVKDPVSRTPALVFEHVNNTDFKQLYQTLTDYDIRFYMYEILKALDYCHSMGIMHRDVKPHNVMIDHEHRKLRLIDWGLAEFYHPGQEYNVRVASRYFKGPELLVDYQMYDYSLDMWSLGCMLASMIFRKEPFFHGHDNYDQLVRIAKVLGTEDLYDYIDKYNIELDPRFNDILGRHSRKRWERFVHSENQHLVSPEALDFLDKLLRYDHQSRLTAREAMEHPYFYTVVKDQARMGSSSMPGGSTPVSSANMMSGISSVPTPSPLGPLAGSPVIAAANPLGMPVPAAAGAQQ
Activin receptor type-1, sequence (Q04771 whole entry): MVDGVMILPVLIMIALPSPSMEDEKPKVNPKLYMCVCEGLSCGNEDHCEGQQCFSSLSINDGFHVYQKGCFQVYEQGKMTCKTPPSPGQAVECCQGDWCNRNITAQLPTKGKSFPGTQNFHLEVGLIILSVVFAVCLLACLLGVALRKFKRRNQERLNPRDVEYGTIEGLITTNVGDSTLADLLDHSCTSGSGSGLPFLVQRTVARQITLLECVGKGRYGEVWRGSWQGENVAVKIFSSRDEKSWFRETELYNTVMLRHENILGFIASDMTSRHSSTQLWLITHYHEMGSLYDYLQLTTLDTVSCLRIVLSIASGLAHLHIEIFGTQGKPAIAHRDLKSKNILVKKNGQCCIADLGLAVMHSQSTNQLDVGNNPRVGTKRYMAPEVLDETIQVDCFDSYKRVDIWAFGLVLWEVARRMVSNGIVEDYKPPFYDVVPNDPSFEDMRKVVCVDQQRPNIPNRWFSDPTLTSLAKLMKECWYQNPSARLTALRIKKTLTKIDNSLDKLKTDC
MAP kinase-interacting serine/threonine-protein kinase 2, sequence (Q9HBH9 whole entry): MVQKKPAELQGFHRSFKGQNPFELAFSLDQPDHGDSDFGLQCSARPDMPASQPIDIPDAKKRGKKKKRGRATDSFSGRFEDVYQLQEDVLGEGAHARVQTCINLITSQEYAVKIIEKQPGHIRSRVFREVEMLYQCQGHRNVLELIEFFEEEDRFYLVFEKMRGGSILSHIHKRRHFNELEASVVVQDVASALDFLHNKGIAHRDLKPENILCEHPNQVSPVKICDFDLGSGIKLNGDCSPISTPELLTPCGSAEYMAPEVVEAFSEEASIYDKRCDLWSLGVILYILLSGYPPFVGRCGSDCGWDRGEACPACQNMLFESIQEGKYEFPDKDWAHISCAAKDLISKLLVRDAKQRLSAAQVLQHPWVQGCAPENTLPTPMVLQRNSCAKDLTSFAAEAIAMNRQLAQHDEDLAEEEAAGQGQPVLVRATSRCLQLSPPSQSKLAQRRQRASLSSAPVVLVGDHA

Broadly, the IC50 is the concentration that inhibits the measured activity by half. Turning to `NS(=O)(=O)c1ccc(CNc2nc(Nc3cccc(NC(=O)N4CCCC4)c3)ncc2Br)cc1`, the IC50 in experiment [1] is greater than 10 µM; in experiment [2], 0.192 µM; in [3], 1.01 µM; in experiment [5], 0.488 µM. Also, in experiment [4], the % control stood at 12%.

Consider `NS(=O)(=O)c1ccc(CNc2nc(Nc3cccc(CN4CCOCC4)c3)ncc2C2CC2)cc1`, for which the 50% inhibitory concentration (IC50) is greater than 10 µM in experiment [1], 0.187 µM in [2] and 1.31 µM in [6]. For the same compound, the % control in experiment [4] worked out at 87%.

`NS(=O)(=O)c1ccc(CNc2nc(Nc3cccc(CN4CCOCC4)c3)ncc2Br)cc1`: the IC50 in experiment [1] is greater than 10 µM; in experiment [2] it was 0.066 µM; in [7], greater than 10 µM; in [8], greater than 10 µM. The % control in experiment [4] worked out at 3%.

As for `c1cc(CN2CCOCC2)cc(Nc2nccc(NCCc3cnc[nH]3)n2)c1`, the IC50 in experiment [1] was greater than 10 µM; in [9], 0.185 µM; on Activin receptor type-1, 0.537 µM. Further, the % control in [4] came out at 81%; in experiment [10] it was 58%.
